Assay results published in ChEMBL document CHEMBL4261550, “Triazolopyrimidines identified as reversible myeloperoxidase inhibitors” (Medchemcomm, 2017).
pIC50: −log10 of the molar value. The source made the active and inactive calls. The calls are words filed in the database; no cut-off is given here.

Tests used:
Myeloperoxidase [1] = molecular target: T1, Myeloperoxidase (Homo sapiens, UniProt P05164); assay: Inhibition of MPO in human neutrophils assessed as reduction in PMA-stimulated HOCl production incubated for 3 mins and measured for 25 mins by luminol reagent based luminescence assay
T1 sequence (P05164 whole entry): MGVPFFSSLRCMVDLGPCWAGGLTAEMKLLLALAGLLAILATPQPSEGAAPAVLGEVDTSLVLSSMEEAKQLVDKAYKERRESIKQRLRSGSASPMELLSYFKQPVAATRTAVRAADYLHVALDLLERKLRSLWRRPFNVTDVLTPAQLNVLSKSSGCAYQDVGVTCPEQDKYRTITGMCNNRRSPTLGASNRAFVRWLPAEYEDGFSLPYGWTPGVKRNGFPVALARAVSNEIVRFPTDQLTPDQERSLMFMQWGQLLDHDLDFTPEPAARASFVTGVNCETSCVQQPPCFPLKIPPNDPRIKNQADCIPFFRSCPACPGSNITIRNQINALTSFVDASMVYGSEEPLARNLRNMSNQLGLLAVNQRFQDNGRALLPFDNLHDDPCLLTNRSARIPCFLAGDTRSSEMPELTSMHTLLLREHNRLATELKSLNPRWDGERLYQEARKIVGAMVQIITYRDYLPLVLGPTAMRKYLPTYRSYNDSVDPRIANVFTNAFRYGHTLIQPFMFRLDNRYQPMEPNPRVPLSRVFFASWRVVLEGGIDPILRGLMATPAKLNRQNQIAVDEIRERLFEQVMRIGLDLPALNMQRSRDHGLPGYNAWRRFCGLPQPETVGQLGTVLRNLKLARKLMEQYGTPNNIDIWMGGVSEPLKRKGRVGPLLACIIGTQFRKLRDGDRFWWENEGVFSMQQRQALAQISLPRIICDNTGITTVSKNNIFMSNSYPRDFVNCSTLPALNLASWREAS
Summary of the method: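 Neutrophils from healthy donors isolated by dextran sedimentation then Ficoll-Paque, resuspended in HBSS; 1.106 cells/mL stimulated with 100 nM PMA; inhibitor 22 μM down to 1 nM (1:3, 10 doses) in 10% ethanol/50% PEG/40% water, 3 min at rt; luminol 100 μM final, read 25 min at 37 °C; rate taken from initial linear region.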

MPO, mouse = MPO, mouse (Mus musculus, UniProt P11247); assay: Inhibition of mouse C-terminal His10 tagged MPO (Met16 to Thr718 residues) assessed as reduction in enzyme-mediated chlorination by measuring reduction in HOCl formation preincubated for 10 mins followed by H2O2/NaCl addition and measured at 30 secs time interval for 5 mins by APF dye based fluorescence assay
Chain of MPO, mouse (P11247 whole entry, looked up): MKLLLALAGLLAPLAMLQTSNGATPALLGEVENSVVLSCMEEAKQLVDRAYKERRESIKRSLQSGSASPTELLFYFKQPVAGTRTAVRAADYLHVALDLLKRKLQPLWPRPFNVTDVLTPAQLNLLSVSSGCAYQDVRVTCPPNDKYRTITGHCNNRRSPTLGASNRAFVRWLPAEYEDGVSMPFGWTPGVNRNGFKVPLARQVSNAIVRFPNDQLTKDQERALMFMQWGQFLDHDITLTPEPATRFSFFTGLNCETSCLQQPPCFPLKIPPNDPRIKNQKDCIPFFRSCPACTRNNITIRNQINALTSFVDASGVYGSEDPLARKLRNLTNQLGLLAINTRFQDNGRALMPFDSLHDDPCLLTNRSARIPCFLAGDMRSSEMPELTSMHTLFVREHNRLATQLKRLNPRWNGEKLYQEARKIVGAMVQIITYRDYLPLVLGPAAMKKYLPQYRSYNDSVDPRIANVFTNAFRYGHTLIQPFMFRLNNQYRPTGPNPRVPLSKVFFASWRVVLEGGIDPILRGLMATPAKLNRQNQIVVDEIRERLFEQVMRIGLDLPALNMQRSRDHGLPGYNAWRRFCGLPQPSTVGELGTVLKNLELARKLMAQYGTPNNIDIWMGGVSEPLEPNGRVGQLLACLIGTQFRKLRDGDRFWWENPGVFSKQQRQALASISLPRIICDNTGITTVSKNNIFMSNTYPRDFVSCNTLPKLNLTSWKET

Myeloperoxidase [2] = molecular target: T1, Myeloperoxidase; assay: Inhibition of human MPO assessed as reduction in enzyme-mediated chlorination by measuring reduction in HOCl formation preincubated for 10 mins followed by H2O2/NaCl addition and measured at 30 secs time interval for 5 mins by APF dye based fluorescence assay
[3] = molecular target: T2, Myeloperoxidase (Homo sapiens) (UniProt P05164); assay: Substrate activity at human MPO assessed as reversion of enzyme to resting state at 40 uM in presence of H2O2 by stopped flow assay
T2 sequence (whole entry): T1 sequence (P05164 whole entry)
Summary of the method: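 Stopped-flow at 25 °C: syringe 1 with 2 μM MPO and 5 μM H2O2 in phosphate buffer, syringe 2 with inhibitor and 5 μM H2O2; equal volumes rapidly mixed, spectra acquired in PDA mode to follow several MPO species; representative of numerous replicates.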

Myeloperoxidase [4] = molecular target: T1, Myeloperoxidase; assay: Inhibition of human MPO assessed as reduction in enzyme-mediated chlorination by measuring reduction in HOCl formation in presence of H2O2/NaCl measured at 30 secs time interval for 5 mins by APF dye based fluorescence assay
[5] = molecular target: T2, Myeloperoxidase (Homo sapiens); assay: Inhibition of human MPO assessed as reduction in enzyme-mediated chlorination by measuring reduction in HOCl formation at 10 uM preincubated for 10 mins followed by H2O2/NaCl addition and measured at 30 secs time interval for 5 mins by APF dye based fluorescence assay relative to control
Summary of the method: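 HTS APF chlorination, 1536-well: 1.75 nM human MPO with 20 μM H2O2 final, compound 10 μM final, preincubated 10 min; APF reagent added, fluorescence 485/535 nm read every 30 s for 5 min; slope normalized to DMSO (0%) and no-MPO wells (100% inhibition).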

[6] = Redox activity assessed as conversion of resazurin reagent to resorufin at 10 uM after 30 mins by fluorescence assay relative to control; format: physicochemical; conditions: 0.5 h
Summary of the method: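 Redox counterscreen: compound 10 μM final incubated with 5 μM resazurin reagent (final) 30 min; fluorescence intensity read; normalized to a reactive styrylpyrimidotriazinedione standard at 10 μM as 100%.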

Myeloperoxidase [7] = molecular target: T1, Myeloperoxidase; assay: Inhibition of human MPO peroxidase activity in presence of H2O2 measured at 30 secs time interval for 5 mins by amplex red reagent based fluorescence assay
Thyroid peroxidase = molecular target: T3, Thyroid peroxidase (Homo sapiens, UniProt P07202); assay: Inhibition of recombinant human C-terminal His6-tagged TPO (15 to 839 residues) expressed in baculovirus infected insect cells assessed as reduction in H2O2-catalyzed 3,5-iodo tyrosine formation using 3-iodotyrosine and potassium iodide preincubated for 10 mins followed by 3,5-iodo tyrosine/potassium iodide/H2O2 addition and measured after 15 mins
T3 sequence (P07202 whole entry): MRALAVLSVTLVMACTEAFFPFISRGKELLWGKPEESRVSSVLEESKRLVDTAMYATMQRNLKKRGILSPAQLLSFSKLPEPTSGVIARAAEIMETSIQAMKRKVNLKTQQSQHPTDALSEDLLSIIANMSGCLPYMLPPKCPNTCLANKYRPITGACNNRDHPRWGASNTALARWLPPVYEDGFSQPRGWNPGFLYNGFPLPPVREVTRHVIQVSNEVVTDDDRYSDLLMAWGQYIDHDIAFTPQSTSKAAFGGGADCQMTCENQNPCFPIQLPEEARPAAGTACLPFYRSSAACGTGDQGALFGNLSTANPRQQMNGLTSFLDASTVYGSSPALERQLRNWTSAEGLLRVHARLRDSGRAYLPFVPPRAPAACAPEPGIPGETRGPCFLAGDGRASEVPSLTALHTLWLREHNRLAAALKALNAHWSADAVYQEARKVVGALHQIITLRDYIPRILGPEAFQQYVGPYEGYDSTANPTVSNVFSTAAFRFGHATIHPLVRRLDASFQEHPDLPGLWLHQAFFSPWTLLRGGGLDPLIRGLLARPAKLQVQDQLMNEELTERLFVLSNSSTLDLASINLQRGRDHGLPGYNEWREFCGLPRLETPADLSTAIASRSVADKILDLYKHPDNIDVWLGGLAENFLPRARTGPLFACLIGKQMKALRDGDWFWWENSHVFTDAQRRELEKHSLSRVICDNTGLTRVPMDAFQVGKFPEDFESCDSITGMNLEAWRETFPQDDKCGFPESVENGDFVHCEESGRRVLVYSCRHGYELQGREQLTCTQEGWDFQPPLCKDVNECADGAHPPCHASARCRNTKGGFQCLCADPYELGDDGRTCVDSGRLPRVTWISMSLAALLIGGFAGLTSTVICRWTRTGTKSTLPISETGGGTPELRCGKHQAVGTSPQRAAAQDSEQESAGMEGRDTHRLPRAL
Summary of the method: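 TPO residues 15–839 with C-terminal His6, baculovirus/T. ni expressed, purified by Ni affinity, anion exchange and size exclusion; 4.0 nM in 100 mM KPi pH 7.4, 10 min rt preincubation with inhibitor; then 400 μM KI/240 μM 3-iodotyrosine mix and 20 μM H2O2 (added solutions); 3,5-iodotyrosine formation monitored.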

| SMILES | pIC50 (Myeloperoxidase [1]) | pIC50 (MPO, mouse) | pIC50 (Myeloperoxidase [2]) | Activity [3] | pIC50 (Myeloperoxidase [4]) | inhibition [5] [%] | Activity [6] | pIC50 (Myeloperoxidase [7]) | pIC50 (Thyroid peroxidase) |
| --- | --- | --- | --- | --- | --- | --- | --- | --- | --- |
| Nc1nc(OCc2ccccc2)c2[nH]nnc2n1 | 5.30 | 7.09 | 6.96 | inactive | 7.08 | 30 | Not Active | 6.96 | < 4.52 |
| Nc1ccc(Oc2cc(Cl)c(Cl)cc2Cl)cn1 | 5.77 | 6.64 | 6.44 | Active | 6.49 | 30 | Not Active | 6.08 | 5.22 |
